Test results as given in ChEMBL document CHEMBL1145239 (Bioorg Med Chem Lett, 2005).

Molecular target: Dipeptidyl peptidase 4 (Rattus norvegicus, UniProt P14740)
Test: Inhibitory concentration against rat dipeptidylpeptidase IV
How it was run: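 DPP-IV activity in rat plasma (10-fold diluted) by fluorescence with Gly-Pro-MCA substrate (100 µmol/L solution added); buffer PBS with 0.003% Brij-35. Inhibitor at various concentrations, room temperature, 60 min. Inhibition relative to solvent control; IC50 by logistic analysis.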

Sequence of Dipeptidyl peptidase 4 (P14740 whole entry): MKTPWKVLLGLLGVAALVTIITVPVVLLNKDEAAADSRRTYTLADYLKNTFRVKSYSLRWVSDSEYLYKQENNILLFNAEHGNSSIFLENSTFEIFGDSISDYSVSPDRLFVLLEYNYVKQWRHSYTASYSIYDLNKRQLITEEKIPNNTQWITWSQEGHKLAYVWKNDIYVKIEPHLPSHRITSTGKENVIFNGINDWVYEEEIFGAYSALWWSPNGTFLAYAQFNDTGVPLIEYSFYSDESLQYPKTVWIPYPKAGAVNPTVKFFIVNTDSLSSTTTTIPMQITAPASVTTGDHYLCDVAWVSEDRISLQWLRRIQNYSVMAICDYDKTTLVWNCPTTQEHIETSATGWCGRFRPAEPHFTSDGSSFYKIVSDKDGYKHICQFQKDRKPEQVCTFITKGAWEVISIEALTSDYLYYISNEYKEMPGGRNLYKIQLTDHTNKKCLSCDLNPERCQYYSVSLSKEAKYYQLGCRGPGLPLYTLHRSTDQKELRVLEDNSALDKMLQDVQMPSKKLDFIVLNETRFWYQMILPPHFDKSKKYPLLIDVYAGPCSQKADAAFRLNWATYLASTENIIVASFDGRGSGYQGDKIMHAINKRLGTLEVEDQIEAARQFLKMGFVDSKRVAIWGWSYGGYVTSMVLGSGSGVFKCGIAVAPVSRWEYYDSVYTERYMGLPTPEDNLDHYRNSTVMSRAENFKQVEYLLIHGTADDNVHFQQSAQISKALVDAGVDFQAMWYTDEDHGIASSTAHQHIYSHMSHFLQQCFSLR

Row | Compound | IC50 [nM]
1 | N#C[C@@H]1CCCN1C(=O)[C@@H]1C[C@H](NC(=O)Nc2ccccc2)CN1 | 1.1
2 | N#C[C@@H]1CCCN1C(=O)[C@@H]1C[C@H](NCc2ccccc2)CN1 | 3
3 | N#C[C@@H]1CCCN1C(=O)[C@@H]1C[C@H](NCCc2ccccc2)CN1 | 1.5
4 | COc1ccc(N[C@@H]2CN[C@H](C(=O)N3CCC[C@H]3C#N)C2)cc1 | 0.28
5 | N#Cc1ccc(N[C@@H]2CN[C@H](C(=O)N3CCC[C@H]3C#N)C2)cc1C#N | 0.17
6 | N#C[C@@H]1CCCN1C(=O)[C@@H]1C[C@H](NS(=O)(=O)c2ccccc2)CN1 | 3.9
7 | N#C[C@@H]1CCCN1C(=O)[C@@H]1C[C@H](NC2CCCCC2)CN1 | 3.6
8 | COc1ccc(N[C@@H]2CN[C@H](C(=O)N3CCC[C@H]3C#N)C2)cc1OC | 0.24
9 | N#C[C@@H]1CCCN1C(=O)[C@@H]1C[C@H](N)CN1 | 9.1
10 | N#C[C@@H]1CCCN1C(=O)[C@@H]1C[C@H](NC(=O)c2ccccc2)CN1 | 3.8
11 | N#Cc1ccc(N[C@@H]2CN[C@H](C(=O)N3CCC[C@H]3C#N)C2)cc1 | 0.26
